The record followed here is ChEMBL document CHEMBL1240409, “Design, synthesis and evaluation of (E)-alpha-benzylthio chalcones as novel inhibitors of BCR-ABL kinase” (Bioorg Med Chem, 2010).

The source made the active and inactive calls. The rule behind the calls is not given here.

What is called IC50 is the midpoint of a concentration-inhibition curve. As usually defined, the solubility is how much of the substance goes into solution per volume. For orientation: GI50 means the concentration at which growth is held to half of that of the control. A lower GI50 goes with more potent growth inhibition.

The target of data set [1] is T1, Bcr/Abl fusion protein (Homo sapiens, UniProt P00519). The data set is described as follows: Inhibition of BCR/ABL p210 autophosphorylation in human K562 cells after 2 hrs by Western blot analysis. Format: cell-based.
A short description of data set [2]: Aqueous solubility of the compound. It counts as physicochemical. Particulars: buffer.
A further data set concerns K562. Kind of data set: Growth inhibition of human K562 cells expressing p210Bcr/Abl after 96 hrs by trypan blue exclusion assay. It counts as functional, cell-based. As to conditions: K562, 96 h. The method in brief:
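K562 cells were kept in RPMI with 10% FBS and penicillin–streptomycin at 37 °C under 5% CO2. Cells were seeded at 1 × 10^5 cells/mL with a range of compound concentrations, using DMSO as the negative control. After 96 h, viability was counted by Trypan blue exclusion and expressed as percent of DMSO control to derive GI50.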

Data set [3] can be described thus: Aqueous solubility of the compound.
Data set [4] has as its target Bcr/Abl fusion protein (Homo sapiens) (UniProt P00519+P11274). Kind of data set: Inhibition of BCR/ABL p210 autophosphorylation in human K562 cells at 0.2 to 10 uM after 2 hrs by Western blot analysis. Format: cell-based. The gist of the method:
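Exponentially growing K562 cells were treated for 2 h with rising compound concentrations, diluted from 10 mM DMSO stocks via 1000× DMSO working stocks, or with DMSO vehicle. Lysates were run on 10% SDS–PAGE. Blots were probed sequentially for phospho-BCR-ABL and total BCR-ABL, detected with infrared-dye secondaries, and quantified by densitometry. The phospho signal was normalized to total, with % inhibition relative to vehicle.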
(In western blotting, separated proteins are transferred to a membrane and probed.)

Another data set concerns DU-145. The data set is described as follows: Growth inhibition of human DU145 cells after 96 hrs by trypan blue exclusion assay. It counts as functional. As to conditions: DU-145, 96 h.
Data set [5] deals with Tyrosine-protein kinase Lyn (Homo sapiens, UniProt P07948). Kind of data set: Inhibition of GST-tagged recombinant LynB after 20 mins by autoradiography. The method in brief:
(§1)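 Kinase reactions were started by adding 1 µg recombinant substrate with unlabelled and 32P-labelled ATP. They ran 20 min at 30 °C and were stopped with 2× Laemmli buffer, then boiled 2 min and resolved on 12% SDS–PAGE. Substrate phosphorylation bands on autoradiograms were quantified by densitometry and plotted against log drug concentration. IC50 came from sigmoidal variable-slope nonlinear regression.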

For data set [6], the target named is Epidermal growth factor receptor (Homo sapiens, UniProt P00533). Kind of data set: Inhibition of EGFR by immunoprecipitation assay.
For data set [7], the target named is Receptor tyrosine-protein kinase erbB-2 (Homo sapiens, UniProt P04626). Kind of data set: Inhibition of ErbB2 by immunoprecipitation assay.
The target of data set [8] is Cyclin-dependent kinase 1 (Homo sapiens, UniProt P06493). Kind of data set: Inhibition of GST-tagged recombinant CDK1 after 20 mins by autoradiography. The method in brief:
as §1

In data set [9] the target is Serine/threonine-protein kinase PLK1 (Homo sapiens, UniProt P53350). The data set is described as follows: Inhibition of GST-tagged recombinant PLK1 after 20 mins by autoradiography. The method in brief: as §1
Data set [10] addresses Proto-oncogene tyrosine-protein kinase Src (Homo sapiens, UniProt P12931). Kind of data set: Inhibition of GST-tagged recombinant Src after 20 mins by autoradiography. The gist of the method:
as §1

In data set [11] the target is T1, Bcr/Abl fusion protein. Kind of data set: Inhibition of Bcr-Abl after 20 mins by autoradiography. Format: protein assay. The method in brief: as §1

T1 sequence (P00519 whole entry, the tested form may be a part): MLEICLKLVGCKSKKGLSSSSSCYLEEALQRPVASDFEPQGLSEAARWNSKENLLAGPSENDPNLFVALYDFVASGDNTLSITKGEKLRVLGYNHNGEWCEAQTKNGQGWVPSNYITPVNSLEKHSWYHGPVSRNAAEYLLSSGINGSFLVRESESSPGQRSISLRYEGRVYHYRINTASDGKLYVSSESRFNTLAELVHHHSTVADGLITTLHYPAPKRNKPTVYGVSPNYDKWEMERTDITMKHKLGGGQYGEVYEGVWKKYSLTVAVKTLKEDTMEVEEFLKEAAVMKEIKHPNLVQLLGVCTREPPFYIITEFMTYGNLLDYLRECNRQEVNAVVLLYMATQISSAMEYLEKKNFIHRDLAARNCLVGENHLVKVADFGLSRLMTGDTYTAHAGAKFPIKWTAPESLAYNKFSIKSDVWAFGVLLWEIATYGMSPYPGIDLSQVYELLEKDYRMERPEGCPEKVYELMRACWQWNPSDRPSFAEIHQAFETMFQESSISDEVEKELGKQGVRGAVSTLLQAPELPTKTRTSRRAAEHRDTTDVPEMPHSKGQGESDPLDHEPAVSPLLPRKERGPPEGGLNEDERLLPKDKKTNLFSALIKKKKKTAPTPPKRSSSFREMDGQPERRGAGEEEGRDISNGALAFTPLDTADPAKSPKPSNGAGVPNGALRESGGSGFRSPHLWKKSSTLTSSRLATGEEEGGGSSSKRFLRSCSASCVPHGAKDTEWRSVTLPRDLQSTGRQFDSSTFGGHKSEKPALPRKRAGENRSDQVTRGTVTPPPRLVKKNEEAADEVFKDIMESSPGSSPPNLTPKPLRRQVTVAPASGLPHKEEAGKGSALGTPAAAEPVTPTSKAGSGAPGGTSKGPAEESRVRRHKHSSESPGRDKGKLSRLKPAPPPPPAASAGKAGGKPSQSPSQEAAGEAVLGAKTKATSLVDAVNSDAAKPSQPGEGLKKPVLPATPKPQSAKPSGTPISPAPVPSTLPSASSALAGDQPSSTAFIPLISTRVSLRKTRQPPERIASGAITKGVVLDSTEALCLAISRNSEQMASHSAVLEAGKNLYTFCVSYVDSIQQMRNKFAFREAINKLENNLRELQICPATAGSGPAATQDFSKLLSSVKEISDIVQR
T1 sequence (P11274 whole entry, further chain, the tested form may be a part): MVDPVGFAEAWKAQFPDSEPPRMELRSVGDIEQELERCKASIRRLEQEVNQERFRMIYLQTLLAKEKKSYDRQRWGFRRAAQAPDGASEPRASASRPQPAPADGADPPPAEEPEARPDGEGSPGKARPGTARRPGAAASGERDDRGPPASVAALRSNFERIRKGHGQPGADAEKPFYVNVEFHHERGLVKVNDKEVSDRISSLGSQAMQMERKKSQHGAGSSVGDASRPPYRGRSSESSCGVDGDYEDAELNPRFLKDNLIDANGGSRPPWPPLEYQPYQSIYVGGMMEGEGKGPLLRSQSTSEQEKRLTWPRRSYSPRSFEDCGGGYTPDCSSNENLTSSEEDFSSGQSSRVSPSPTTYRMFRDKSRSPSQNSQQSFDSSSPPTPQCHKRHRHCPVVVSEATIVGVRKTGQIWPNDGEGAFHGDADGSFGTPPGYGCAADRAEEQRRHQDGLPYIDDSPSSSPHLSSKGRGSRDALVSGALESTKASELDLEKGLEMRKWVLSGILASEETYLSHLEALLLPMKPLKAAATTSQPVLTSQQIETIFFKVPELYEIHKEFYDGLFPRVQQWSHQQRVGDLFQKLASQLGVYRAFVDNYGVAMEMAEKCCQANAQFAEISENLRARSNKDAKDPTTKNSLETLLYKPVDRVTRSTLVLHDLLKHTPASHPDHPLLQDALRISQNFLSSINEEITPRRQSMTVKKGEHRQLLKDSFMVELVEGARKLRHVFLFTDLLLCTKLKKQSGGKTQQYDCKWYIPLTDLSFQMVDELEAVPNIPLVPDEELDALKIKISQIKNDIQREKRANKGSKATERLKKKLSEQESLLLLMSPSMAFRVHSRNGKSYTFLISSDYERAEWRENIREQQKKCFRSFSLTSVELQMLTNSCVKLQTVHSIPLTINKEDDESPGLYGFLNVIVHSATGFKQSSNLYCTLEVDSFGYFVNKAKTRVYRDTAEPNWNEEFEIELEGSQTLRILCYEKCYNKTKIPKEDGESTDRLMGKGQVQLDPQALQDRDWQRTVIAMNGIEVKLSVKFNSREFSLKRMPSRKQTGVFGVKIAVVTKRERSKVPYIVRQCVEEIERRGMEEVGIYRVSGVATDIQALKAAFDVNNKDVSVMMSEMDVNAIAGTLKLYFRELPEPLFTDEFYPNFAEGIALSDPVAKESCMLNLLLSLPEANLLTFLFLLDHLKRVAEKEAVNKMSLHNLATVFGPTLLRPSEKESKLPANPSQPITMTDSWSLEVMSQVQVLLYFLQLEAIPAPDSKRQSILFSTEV
Sequence of Bcr/Abl fusion protein (Homo sapiens) (P00519 whole entry, looked up, the tested form may be a part): as the sequence (P00519 whole entry, the tested form may be a part) above
Sequence of Bcr/Abl fusion protein (Homo sapiens) (P11274 whole entry, looked up, the tested form may be a part): as the sequence (P11274 whole entry, further chain, the tested form may be a part) above
Sequence of Serine/threonine-protein kinase PLK1 (P53350 whole entry): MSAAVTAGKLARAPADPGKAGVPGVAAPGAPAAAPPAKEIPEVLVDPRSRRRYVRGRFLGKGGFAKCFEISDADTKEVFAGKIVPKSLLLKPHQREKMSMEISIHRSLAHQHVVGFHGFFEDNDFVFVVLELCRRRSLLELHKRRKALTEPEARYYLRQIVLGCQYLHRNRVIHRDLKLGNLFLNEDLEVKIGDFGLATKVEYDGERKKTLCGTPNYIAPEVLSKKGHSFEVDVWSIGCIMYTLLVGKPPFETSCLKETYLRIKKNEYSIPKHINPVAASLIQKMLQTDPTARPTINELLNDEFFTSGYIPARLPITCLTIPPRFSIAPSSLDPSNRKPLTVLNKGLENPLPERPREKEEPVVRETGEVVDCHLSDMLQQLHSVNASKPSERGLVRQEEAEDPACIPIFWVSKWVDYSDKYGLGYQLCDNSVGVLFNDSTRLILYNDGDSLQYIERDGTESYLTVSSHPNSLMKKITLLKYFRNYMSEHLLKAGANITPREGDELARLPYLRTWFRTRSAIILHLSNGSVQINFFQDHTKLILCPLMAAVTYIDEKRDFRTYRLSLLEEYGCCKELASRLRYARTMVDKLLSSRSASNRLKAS
Sequence of Proto-oncogene tyrosine-protein kinase Src (P12931 2-536 limits assumed): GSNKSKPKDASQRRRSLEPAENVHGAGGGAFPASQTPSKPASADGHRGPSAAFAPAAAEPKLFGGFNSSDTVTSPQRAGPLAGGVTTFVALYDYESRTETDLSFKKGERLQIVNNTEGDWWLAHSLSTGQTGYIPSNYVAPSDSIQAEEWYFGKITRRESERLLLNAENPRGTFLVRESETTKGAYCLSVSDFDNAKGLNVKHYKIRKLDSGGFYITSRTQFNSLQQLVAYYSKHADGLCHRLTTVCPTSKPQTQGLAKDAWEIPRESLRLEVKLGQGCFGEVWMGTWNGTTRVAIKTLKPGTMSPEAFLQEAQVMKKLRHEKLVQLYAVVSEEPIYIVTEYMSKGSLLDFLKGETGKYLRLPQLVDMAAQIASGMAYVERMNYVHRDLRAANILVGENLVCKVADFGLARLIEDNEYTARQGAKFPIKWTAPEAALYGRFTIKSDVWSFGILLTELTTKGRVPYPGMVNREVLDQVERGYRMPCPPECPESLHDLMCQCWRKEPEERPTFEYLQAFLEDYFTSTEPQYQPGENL
Sequence of Tyrosine-protein kinase Lyn (P07948 whole entry): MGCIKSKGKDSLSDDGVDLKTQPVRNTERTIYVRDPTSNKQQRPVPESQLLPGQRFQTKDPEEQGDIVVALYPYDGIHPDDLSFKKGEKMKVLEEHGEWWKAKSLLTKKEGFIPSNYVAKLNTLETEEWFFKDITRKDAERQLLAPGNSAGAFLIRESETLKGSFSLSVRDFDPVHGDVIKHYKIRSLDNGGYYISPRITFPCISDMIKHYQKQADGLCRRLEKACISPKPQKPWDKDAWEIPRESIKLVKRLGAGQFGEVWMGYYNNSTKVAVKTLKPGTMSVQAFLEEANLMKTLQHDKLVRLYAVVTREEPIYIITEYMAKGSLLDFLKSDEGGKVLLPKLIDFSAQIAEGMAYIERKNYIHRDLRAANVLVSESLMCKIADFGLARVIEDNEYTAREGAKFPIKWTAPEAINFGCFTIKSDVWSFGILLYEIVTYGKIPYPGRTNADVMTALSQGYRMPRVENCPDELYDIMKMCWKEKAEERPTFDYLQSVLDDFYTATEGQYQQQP
Sequence of Cyclin-dependent kinase 1 (P06493 whole entry): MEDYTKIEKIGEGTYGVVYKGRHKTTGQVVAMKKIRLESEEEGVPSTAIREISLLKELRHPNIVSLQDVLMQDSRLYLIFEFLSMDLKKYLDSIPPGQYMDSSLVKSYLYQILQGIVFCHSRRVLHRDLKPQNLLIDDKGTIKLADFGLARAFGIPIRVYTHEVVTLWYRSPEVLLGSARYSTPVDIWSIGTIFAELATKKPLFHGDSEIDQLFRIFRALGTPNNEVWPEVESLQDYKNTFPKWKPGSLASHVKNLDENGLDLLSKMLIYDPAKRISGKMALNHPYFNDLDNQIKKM

For `CN1CCN(CCNC(=O)c2ccc(C(=O)/C(=C\c3ccc(F)c([N+](=O)[O-])c3)SCc3ccc(Br)cc3)cc2)CC1`, the IC50 against Bcr/Abl fusion protein [1] and with K562 was 2500 nM each time. Further, the solubility in data set [2] and in data set [3] was > 10000 µg/mL in each case. The GI50 in the data set with K562 and in the data set on DU-145 was 1000 nM in each case. The inhibition entry in data set [4] was “Active”.

Turning to `O=C(O)c1ccc(C(=O)/C(=C\c2ccc(F)c([N+](=O)[O-])c2)SCc2ccc(Br)cc2)cc1`, the IC50 was 17000 nM in data set [5]; > 20000 nM in [6]; 500 nM against Bcr/Abl fusion protein [1]; > 10000 nM in data set [7]; 300 nM in the data set on K562; > 50000 nM in data set [8]. Moreover, the IC50 in data set [9] is > 50000 nM; in [10], 13200 nM; against Bcr/Abl fusion protein [11] it was 750 nM. Besides, the solubility in [2] is < 1000 µg/mL. The GI50 was < 1000 nM in the data set on K562 and 1000 nM in the data set with DU-145. Also, the inhibition result in data set [4] was “Active”.
